From ChEMBL document CHEMBL1157932, “Prenylated pterocarpans as bacterial neuraminidase inhibitors” (Bioorg Med Chem, 2010)
Active and inactive are the calls of the source. No cut-off for these calls is given here.

Key:
Sialidase [1] = target: Sialidase (Vibrio cholerae serotype O1 (strain ATCC 39315 / El Tor Inaba N16961), UniProt P0C6E9); test: (§1) Inhibition of Vibrio cholerae neuraminidase assessed as inhibition of 4-MU-NANA hydrolysis after 30 mins by spectrofluorimetry
Procedure, shortened: (§2)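 V. cholerae enzyme (8.3 U) with compound in 50 mM MES, 6 mM CaCl2, pH 5.6, pre-incubated 30 min at 37 °C with shaking. 4-MU-NANA added at 25 µM final, 30 min at 37 °C, then quenched with 0.25 M glycine pH 10.0. Read at ex 360/em 440 nm, blank-corrected, expressed as % of no-inhibitor control, at least triplicate.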

[2] = target: Sialidase (Vibrio cholerae serotype O1 (strain ATCC 39315 / El Tor Inaba N16961)) (UniProt P0C6E9); test: as §1; procedure, shortened: as §2
Sequence of Sialidase (Vibrio cholerae serotype O1 (strain ATCC 39315 / El Tor Inaba N16961)) (P0C6E9 whole entry, one chain of several): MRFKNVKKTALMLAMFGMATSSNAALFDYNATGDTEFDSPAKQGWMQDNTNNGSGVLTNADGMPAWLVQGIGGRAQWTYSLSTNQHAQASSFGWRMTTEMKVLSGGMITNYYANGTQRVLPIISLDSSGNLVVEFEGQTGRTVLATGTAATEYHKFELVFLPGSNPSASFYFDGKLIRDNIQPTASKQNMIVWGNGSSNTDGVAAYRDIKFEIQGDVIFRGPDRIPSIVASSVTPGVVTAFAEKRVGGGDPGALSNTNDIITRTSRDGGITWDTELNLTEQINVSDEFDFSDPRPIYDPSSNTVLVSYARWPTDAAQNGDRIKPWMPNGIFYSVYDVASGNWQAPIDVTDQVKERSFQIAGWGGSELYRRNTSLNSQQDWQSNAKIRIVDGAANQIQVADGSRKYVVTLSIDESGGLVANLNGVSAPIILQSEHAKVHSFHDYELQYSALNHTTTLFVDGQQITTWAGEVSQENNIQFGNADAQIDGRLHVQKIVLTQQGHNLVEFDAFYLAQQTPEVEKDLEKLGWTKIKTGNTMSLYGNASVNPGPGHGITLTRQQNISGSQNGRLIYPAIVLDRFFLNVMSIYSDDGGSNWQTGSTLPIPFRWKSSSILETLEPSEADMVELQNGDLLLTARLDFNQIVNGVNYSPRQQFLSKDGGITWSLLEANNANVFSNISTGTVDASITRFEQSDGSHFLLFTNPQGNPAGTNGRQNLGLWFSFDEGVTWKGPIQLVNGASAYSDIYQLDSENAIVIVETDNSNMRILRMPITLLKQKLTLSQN

[3] = target: T1, Sialidase (Clostridium perfringens) (UniProt P10481); test: Reversible inhibition of Clostridium perfringens neuraminidase at 0.1 times IC50 pre-incubated for 15 mins by spectrofluorimetry
T1 sequence (whole entry): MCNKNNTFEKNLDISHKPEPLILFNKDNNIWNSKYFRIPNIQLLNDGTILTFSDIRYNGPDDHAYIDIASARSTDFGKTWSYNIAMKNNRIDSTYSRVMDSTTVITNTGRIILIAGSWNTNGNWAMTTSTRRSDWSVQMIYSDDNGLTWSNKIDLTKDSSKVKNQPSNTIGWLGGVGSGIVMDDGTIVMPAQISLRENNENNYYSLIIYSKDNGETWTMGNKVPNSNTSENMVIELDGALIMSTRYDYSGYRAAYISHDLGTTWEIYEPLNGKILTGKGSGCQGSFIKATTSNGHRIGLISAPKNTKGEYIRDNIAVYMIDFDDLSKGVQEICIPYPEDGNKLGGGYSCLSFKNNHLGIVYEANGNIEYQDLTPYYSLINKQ
Procedure, shortened: (§3)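 Reversibility by jump dilution: enzyme pre-incubated 15 min with compound at 100-fold assay enzyme level (0.125 U/mL), then diluted 1/100 into acetate buffer with substrate. Progress curves of fluorescence over 30 min compared with enzyme pre-incubated and diluted without compound.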

Sialidase [4] = target: T2, Sialidase (Clostridium perfringens, UniProt P10481); test: Noncompetitive inhibition of Clostridium perfringens neuraminidase
T2 sequence (P10481 whole entry): T1 sequence (whole entry)
Procedure, shortened: (§4)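 Kinetics run in acetate-buffer 4-MU-NANA fluorometric assay without stop solution, product read immediately at ex 360/em 440 nm across substrate and inhibitor concentrations. Mode assigned from Lineweaver–Burk and Dixon plots; Ki from x-axis intersection of lines.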

[5] = target: T1, Sialidase (Clostridium perfringens); test: (§5) Inhibition of Clostridium perfringens neuraminidase assessed as inhibition of 4-MU-NANA hydrolysis after 10 mins by spectrofluorimetry
Procedure, shortened: (§6)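 Enzyme at 0.05 U/mL in 0.04 M sodium acetate pH 5.0 with compound (DMSO stock diluted in buffer) and 4-MU-NANA (1 mM stock); 10 min at 37 °C. Stopped with 0.1 M glycine–NaOH pH 10.4; 4-methylumbelliferone read at ex 360/em 440 nm. IC50 from regression, mean ± SD of three replicates.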

Sialidase [6] = target: T2, Sialidase; test: as §5; procedure, shortened: as §6
[7] = target: T1, Sialidase (Clostridium perfringens); test: Noncompetitive inhibition of Clostridium perfringens neuraminidase by Dixon plot analysis
Procedure, shortened: (§7)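 Dixon plots of 1/v against [I] at each substrate concentration, rates from unquenched fluorometric 4-MU-NANA hydrolysis (ex 360/em 440 nm); Ki read from the x-axis value where lines intersect.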

[8] = target: T1, Sialidase (Clostridium perfringens); test: Inhibition of Clostridium perfringens neuraminidase at 10 times IC50 by spectrofluorimetry; procedure, shortened: as §3
[9] = target: T1, Sialidase (Clostridium perfringens); test: Noncompetitive inhibition of Clostridium perfringens neuraminidase by Lineweaver-Burke plot analysis
[10] = target: T1, Sialidase (Clostridium perfringens); test: Reversible inhibition of Clostridium perfringens neuraminidase at 10 times IC50 pre-incubated for 15 mins by spectrofluorimetry; procedure, shortened: as §3
[11] = target: T1, Sialidase (Clostridium perfringens); test: Inhibition of Clostridium perfringens neuraminidase at 0.1 times IC50 by spectrofluorimetry; procedure, shortened: as §3
Vibrio cholerae [12] = test: Antibacterial activity against Vibrio cholerae 16961 infected in human HeLa cells assessed as inhibition of bacterial adherence to host cell at 3 to 10 ug/ml pre-incubated for 1 hr before infection measured after 30 mins of infection by Giemsa staining; format: functional, organism-based
Vibrio cholerae [13] = test: Antibacterial activity against Vibrio cholerae 16961 at 3 to 10 ug/ml after 24 hrs; format: functional, organism-based
[14] = target: T1, Sialidase (Clostridium perfringens); test: Competitive inhibition of Clostridium perfringens neuraminidase by Lineweaver-Burke plot analysis
[15] = target: T1, Sialidase (Clostridium perfringens); test: Competitive inhibition of Clostridium perfringens neuraminidase by Dixon plot analysis; procedure, shortened: as §7
Sialidase [16] = target: T2, Sialidase; test: Competitive inhibition of Clostridium perfringens neuraminidase; procedure, shortened: as §4
[17] = target: Sialidase (Vibrio cholerae serotype O1 (strain ATCC 39315 / El Tor Inaba N16961)) (UniProt P0C6E9); test: Inhibition of Vibrio cholerae neuraminidase assessed as inhibition of 4-MU-NANA hydrolysis at 30 ug/mL after 10 mins by spectrofluorimetry
[18] = target: T1, Sialidase (Clostridium perfringens); conditions: 20 ug/mL

Sequence of Sialidase (Vibrio cholerae serotype O1 (strain ATCC 39315 / El Tor Inaba N16961), UniProt P0C6E9) (P0C6E9 whole entry, one chain of several): as the sequence (P0C6E9 whole entry, one chain of several) above

| Structure (SMILES) | IC50 (Sialidase [1]) [µM] | Activity [2] | inhibition [3] | Ki (Sialidase [4]) [µM] | Activity [5] | IC50 (Sialidase [6]) [µM] | inhibition [7] | inhibition [8] [%] | inhibition [9] | inhibition [10] | inhibition [11] [%] | Activity (Vibrio cholerae [12]) | Activity (Vibrio cholerae [13]) | inhibition [14] | inhibition [15] | Ki (Sialidase [16]) [µM] | inhibition [17] [%] | inhibition [18] [%] |
| --- | --- | --- | --- | --- | --- | --- | --- | --- | --- | --- | --- | --- | --- | --- | --- | --- | --- | --- |
| Oc1ccc2c(c1)O[C@H]1c3ccc(O)cc3OC[C@@H]21 | 29.5 | Dose-dependent effect | Active | 3.83 | Dose-dependent effect | 6.39 | Active | 91 | Active | Active | 9 |  |  |  |  |  |  |  |
| CC(C)=CCc1cc2c(cc1O)OC[C@H]1c3ccc(O)cc3O[C@@H]21 [CALOPOCARPIN] | 7.55 |  | Active | 2.09 | Dose-dependent effect | 1.57 | Active | 91 | Active | Active | 9 | Active | inactive |  |  |  |  |  |
| COc1ccc2c(c1CC=C(C)C)O[C@H]1c3cc(CC=C(C)C)c(O)cc3OC[C@@]21O [ERYSTAGALLIN A] | 27.7 | Dose-dependent effect | Active | 1.8 | Dose-dependent effect | 2.04 | Active | 91 | Active | Active | 9 |  |  |  |  |  |  |  |
| CC(C)=CCc1cc2c(cc1O)OC[C@H]1c3ccc4c(c3O[C@@H]21)CC(O)C(C)(C)O4 (stereo partly drawn) [ERYSUBIN D] | 26.4 | Dose-dependent effect | Active |  | Dose-dependent effect | 26.4 |  | 91 |  | Active | 9 |  |  | Active | Active | 15.2 |  |  |
| CC(C)=CCc1cc2c(cc1O)OC[C@@]1(O)c3ccc4c(c3O[C@@H]21)C=CC(C)(C)O4 [ERYSUBIN E] | 19.5 | Dose-dependent effect | Active | 0.24 | Dose-dependent effect | 1.3 | Active | 91 | Active | Active | 9 |  |  |  |  |  |  |  |
| COc1ccc2c(c1CC=C(C)C)O[C@H]1c3ccc(O)cc3OC[C@@]21O [ERYTHRABYSSIN I] | 22 | Dose-dependent effect | Active | 0.31 | Dose-dependent effect | 2.28 | Active | 91 | Active | Active | 9 |  |  |  |  |  |  |  |
| CC1(C)Oc2ccc3c(c2CC1O)O[C@H]1c2ccc(O)cc2OC[C@@H]31 (stereo partly drawn) [ERYTHRIBYSSIN D] | 46.2 | Dose-dependent effect | Active |  | Dose-dependent effect | 77.1 |  | 91 |  | Active | 9 |  |  |  |  |  |  |  |
| CC(C)=CCc1c(O)ccc2c1O[C@H]1c3cc4c(cc3OC[C@@H]21)OC(C)(C)C(O)C4 (stereo partly drawn) [ERYTHRIBYSSIN L] | 27.1 |  | Active | 4.13 | Dose-dependent effect | 2.79 | Active | 91 | Active | Active | 9 |  |  |  |  |  |  |  |
| CC1(C)Oc2ccc3c(c2CC1O)O[C@@H]1c2ccc(O)cc2OC[C@H]31 (stereo partly drawn) [ERYTHRIBYSSIN M] | 77.7 | Dose-dependent effect | Active |  | Dose-dependent effect | 205 |  | 91 |  | Active | 9 |  |  |  |  |  |  |  |
| CC(C)=CCc1c(O)ccc2c3c(oc12)-c1cc(C=O)c(O)cc1OC3 [ERYTHRIBYSSIN O] | 0.35 | Dose-dependent effect | Active | 1.21 | Dose-dependent effect | 1.32 | Active | 91 | Active | Active | 9 |  |  |  |  |  |  |  |
| COc1ccc2c3c(oc2c1CC=C(C)C)-c1ccc(O)cc1OC3 [ERYVARIN D] | 3.3 | Dose-dependent effect |  | 2.55 |  | 2.09 |  |  |  |  |  |  |  |  |  |  |  |  |
| CC1(C)C=Cc2cc3c(cc2O1)O[C@H]1c2ccc(O)cc2OC[C@@H]31 [ISONEORAUTENOL] | 64.8 | Dose-dependent effect | Active | 11 | Dose-dependent effect | 14.1 | Active | 91 | Active | Active | 9 |  |  |  |  |  |  |  |
| CC1(C)C=Cc2cc3c(cc2O1)OC[C@H]1c2ccc(O)cc2O[C@@H]31 [NEORAUTENOL] | 53.1 | Dose-dependent effect | Active | 21.7 | Dose-dependent effect | 19.8 | Active | 91 | Active | Active | 9 |  |  |  |  |  |  |  |
| CC1(C)C=Cc2c(ccc3c2O[C@H]2c4ccc(O)cc4OC[C@@H]32)O1 [PHASEOLIN] | 31.4 | Dose-dependent effect |  |  |  | 33.6 |  |  |  |  |  |  |  |  |  | 4.84 |  |  |
| O=c1c(O)c(-c2ccc(O)c(O)c2)oc2cc(O)cc(O)c12 [QUERCETIN] |  |  |  |  | Dose-dependent effect | 25.3 |  |  |  |  |  |  |  |  |  |  | 29.3 | 48.9 |
| CC(C)=CCc1cc2c(cc1O)O[C@H]1c3ccc(O)cc3OC[C@@H]21 [SOPHORAPTEROCARPAN A] | 11.6 |  | Active | 1.78 | Dose-dependent effect | 2.01 | Active | 91 | Active | Active | 9 |  |  |  |  |  |  |  |
